Measured values as given in the EternaBench riboswitch data.

System: MS2 coat protein
Test: apparent Kd, MS2 coat protein; higher = weaker binding; RNA-MaP array; FMN 200 µM where present
How it was run: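 Designs were transcribed by stalled E. coli RNA polymerase on Illumina sequencing-chip clusters. They were titrated with SNAP-549-labelled MS2 coat protein from 0.7 or 1.5 nM, doubling to 3 µM, in 100 mM Tris-HCl pH 7.5, 80 mM KCl, 4 mM MgCl2, BSA, DTT, yeast tRNA and Tween-20, without and then with constant ligand. The apparent Kd is the median of filtered per-cluster fits after normalisation of green signal to red-channel RNA signal and control-cluster median Fmax.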

[1] = designed as: OFF switch for flavin mononucleotide, no ligand
[2] = ligand present: flavin mononucleotide, designed as: OFF switch for flavin mononucleotide
[3] = designed as: ON switch for flavin mononucleotide, no ligand
[4] = ligand present: flavin mononucleotide, designed as: ON switch for flavin mononucleotide

| Sequence | apparent Kd [1] [nM] | apparent Kd [2] [nM] | apparent Kd [3] [nM] | apparent Kd [4] [nM] |
| --- | --- | --- | --- | --- |
| CCCGCUGCUGUGAGGAUAUGCCUGUGGGUGCGUGGGUAGAAGGCACAUGAGGAUCACCCAUGUCCUGCGGCUCC | 366 | 244 |  |  |
| CGAUAUAACUCAGGAUAUCGGCAUGGGUAGAUUACAUGAGGAUCACCCAUGUGCAUGUCCCGGCACGAGAAGGGAGUAACGCAU |  |  | 290 | 47.8 |
| UUUCCGCGAGGAUAUGCGGGUUGUGCUUUUCAUUUUUUAUAACAUGAGGAUCACCCAUGUAGAAGGUGCUUCUU | 186 | 166 |  |  |
| AUCAUCUUGUCAGGAUAUGCGUGUCAACGAAAGUAGACAAUCUUGAUAACAUGAGGAUCACCCAUGUAGAAGGGACGAGAUGAU | 21 | 21.9 |  |  |
| AGCUAGUCAGGAUAUACGAACAUGUCAAAAGACGUGAAGGGACAUGAGGAUCACCCAUGUAGAAGGGACUAGCA | 40 | 170 |  |  |
| AGAGCCUCGUGAGGAUAUACAUGAGGAUCACCCAUGUAAAUGAAAGAUAACGAGGAAACUCGAAUGUAGAAGGCACGAGGCUCA | 24.4 | 182 |  |  |
| AAUUAUUAUUGAGGAUAUCGUAUUGAAACAAUAUGAGAAGGCGGGAUAAACAUGAGGAUCACCCAUGUGAGCCUGAUGCUUGUG | 16.3 | 15.6 |  |  |
| AUUUGACACGUAGGAUAUCGCUUAAAUUUAACACGAGAAGGACGAACAUGAGGAUCACCCAUGUAUCAUGGAGUAGAUAAUUUG | 115 | 329 |  |  |
| UUCGCUAAGGUGUAGCGAGGCUCGCAAGAAGGGUGAUGCACAUGAGGAUCACCCAUGUAAGCCUUACAGGAUAUUGCUUGCCGA |  |  | 509 | 40.7 |
| AAAGUGUCAGGAUAUUGUUAGUUUAGUUGUUUGUAUUAGUUCGAGAAGGGACAUGAGGAUCACCCAUGUUGAAA | 34 | 32.9 |  |  |
| UCGUACUAGGGAGGAUAUGGGAAGAUACAUGAGGAUCACCCAUGUUUAAGAAUGCCGAGAGGCAACUAGAAGGCCCUAGUACCU |  |  | 391 | 19.1 |
| GUUACACAUGAGGAUCACCCAUGUAAGGAUAUGCUGCGGUCGCGCUGACGUGACUGCAGCAGAAGGUACACAUG | 105 | 133 |  |  |
| AAGAACUGAGGAUAUGCAAAAGGGAAAGCUGAUCCUCAUCUACAUGAGGAUCACCCAUGUAGAAGGCGGGAAAU | 49.4 | 50.5 |  |  |
| UAUGAGCGAGGAUAUGCUUGGGACUGUCGGAAGGUGGCGGGACAUGAGGAUCACCCAUGUAGAAGGCGCGAGCG | 70.7 | 82.8 |  |  |
| UUUCCCUGUGUGAGGAUAUACUUGUUUGGGUUUUUGUAGAAGGCACAUGAGGAUCACCCAUGUACUCUGUCCUG | 25.3 | 30.6 |  |  |
| GCGUUACAUGAGGAUCACCCAUGUGAGGAUAUGGUUCGGUACUGUCCUGUCGCGUACUCCAGAAGGCACGUGUC | 31.3 | 34.7 |  |  |
| CCUCCCUGAGGAUAUCCACCCUCAUACAUGAGGAUCACCCAUGUUCAACCCUGGGUACCCGGAGAAGGCAGAUUUC | 116 | 175 |  |  |
| UUUUAACAUGAGGAUCACCCAUGUGAGGAUAUCGAAAUUUAUAUUAAUAUUUAUUAAACGAGAAGGCACAUUUU | 82.2 | 80.7 |  |  |
| CGUUCUAGAGGAUAUACAGCUUAUGUACGGCGAUCUGGACAACAUGAGGAUCACCCAUGUAGAAGGCUAAGCAC | 36.4 | 69 |  |  |
| GCUACUACAUGAGGAUCACCCAUGUAUCCGUAGCGGGCCGCACAGGAUAUCAACCUCGGAAGAGGUGAGAAGGGUGAUACUCAU |  |  | 23.2 | 38.1 |
| GGAUGACAAAGUCAUCCAUUACGAACAUGAGGAUCACCCAUGUAGGAUAUGCAACUCAAAGAGUUGCAGAAGGACAUGUGUCUU | 29.6 | 146 |  |  |
| UCUUUACAUGAGGAUCACCCAUGUGAGGAUAUGGAUUCGCUGGCCGUAGCCAGUGGAUCCAGAAGGCGCGUGAU | 74.7 | 64.9 |  |  |
| CUGAUGUUAGGAUAUCAGGUUGCGCGCGAAGGCGCGCGGCAUGAGAAGGAACAUGAGGAUCACCCAUGUGACGA | 39.7 | 148 |  |  |
| GUGAAGAUAUCAGGAUAUCUAUUUCCUACAUGAGGAUCACCCAUGUAGGUGAUCAGCCGAGUAAAGGAGAAGGGAUAUCUUUAC |  |  | 23.6 | 10.1 |
| UCAGUAGAGUGAGGAUAUACGAAAGGCGAUCCAUACAUGAGGAUCACCCAUGUAGAAGGCACUCUACUGUAAGUCGGAAACGAC | 173 | 12.3 |  |  |
| GCGCGAAGCUAGGAUAUGGGAGCCGAAAGGCUCCCAGAAGGAGCCACAUGAGGAUCACCCAUGUGGUGAUCCUG | 18.6 | 38.6 |  |  |
| UGGUCAUGAUCAGGAUAUUAACAUGGGCUACAUUAAGAAGGGAUAGUGAGAUACGAACUACAUGAGGAUCACCCAUGUGUUGUU |  |  | 68.7 | 55.4 |
